Source: PubChem (several laboratories)
Rev-erbA mod – modulators of human Rev-erb alpha DNA binding. Rev-erbα–FITC-DNA binding, fluorescence polarization, 90 min. activity, % at 10 µM. actives 0.79% (n = 370,000);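 active = activity above about 14%, limit read from the data; passing the limit was not always enough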;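 note: 0% = DMSO wells with 35 nM protein and 100% = DMSO wells with 750 nM protein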
Target sequence (P20393 whole entry, looked up): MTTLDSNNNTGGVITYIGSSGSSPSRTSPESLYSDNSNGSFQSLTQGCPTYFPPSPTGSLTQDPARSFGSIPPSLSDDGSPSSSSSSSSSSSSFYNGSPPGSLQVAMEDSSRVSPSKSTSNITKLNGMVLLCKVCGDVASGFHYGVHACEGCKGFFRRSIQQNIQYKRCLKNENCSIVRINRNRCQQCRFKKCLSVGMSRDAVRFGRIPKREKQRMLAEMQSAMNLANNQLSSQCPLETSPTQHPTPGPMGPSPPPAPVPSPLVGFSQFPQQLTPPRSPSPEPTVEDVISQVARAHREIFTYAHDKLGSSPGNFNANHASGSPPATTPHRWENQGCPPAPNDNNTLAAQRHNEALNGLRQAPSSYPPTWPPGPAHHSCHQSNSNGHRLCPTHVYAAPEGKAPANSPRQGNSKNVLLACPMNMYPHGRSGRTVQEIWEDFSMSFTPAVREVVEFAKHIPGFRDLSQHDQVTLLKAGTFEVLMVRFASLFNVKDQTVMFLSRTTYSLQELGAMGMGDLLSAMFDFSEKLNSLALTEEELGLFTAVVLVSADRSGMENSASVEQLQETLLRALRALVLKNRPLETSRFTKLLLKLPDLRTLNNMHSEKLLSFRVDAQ
NR2E3 ag-1 – activates human NR2E3 receptor; inhibition of corepressor binding, % at 3.98 µM; Q9Y5X4; actives 0.35% (n = 360,000); CHO-S Gal4-NCOR/VP16-NR2E3 two-hybrid, luciferase; AID 602229;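 active = inhibition above the mean of all tested compounds plus 3 SD, cut at about 70% in these data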;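 note: 0% = DMSO with NR2E3 transfected cells and 100% = cells lacking NR2E3 construct; higher means lower luciferase signal from less NR2E3 corepressor binding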
PG9 binder – PG9 antibody binding by small molecule; TR-FRET gp120-PG9 antibody binding; inhibition, % at 6.7 µM; actives 0.43% (n = 360,000); AID 624416; in the data active = inhibition above about 8.5%
NR2E3 ag-2 – activates human photoreceptor nuclear receptor NR2E3; actives 0.12% (n = 320,000); GST-NR2E3/biotin-RetCOR TR-FRET, 1536-well; AID 2300; inhibition of corepressor binding, % at 4.78 µM; Q9Y5X4;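 active = percent inhibition above the cutoff of mean plus 3 SD of all tested compounds, set per screening campaign, cut at about 20% in these data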;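 note: 0% = DMSO wells and 100% = biotin wells as full block of FRET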
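System: GST-tagged NR2E3 plus biotinylated RetCOR corepressor; Buffer or medium: pH 7.5 Tris-based buffer; Probe or stimulus: RetCOR corepressor, biotinylated, 7 nM; Doses: compound at 4.8 µM, single dose; Schedule: 5 h incubation at 4 °C; Technique: time-resolved FRET; Evaluation: percent inhibition of TR-FRET ratio; Replication: one well per compound, singlicate testing.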
NR2E3 ag conf – NR2E3 agonism confirmed in two-hybrid assay | shares compounds with NR2E3 ag-1 | actives 51% (n = 2,300) | inhibition, % at 3.98 µM | CHO-S mammalian two-hybrid NR2E3-NCOR, luciferase luminescence;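 active = average inhibition above a cutoff equal to the mean inhibition of all tested compounds plus one SD, cut at about 70% in these data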;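 note: 0% = DMSO in NR2E3 cells and 100% = DMSO in cells lacking NR2E3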
GAL4-VP16 luc – reduces GAL4-VP16 reporter signal in NR2E3 counterscreen | shares compounds with NR2E3 ag-1 | CHO-S GAL4-VP16 luciferase reporter, luminescence | inhibition, % at 3.98 µM | actives 29% (n = 2,300);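 active = mean inhibition above a cutoff equal to the average over all tested compounds plus one standard deviation, cut at about 70% in these data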;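 note: luciferase from a UAS reporter driven by GAL4-VP16 transactivation; 0% = DMSO with VP16-transfected cells and 100% = DMSO with cells lacking VP16; higher means less reporter light so more repression of VP16 activity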
An asterisk follows results filed as active. The list is not random: actives were taken first. Their share in the collection is about 1.5%.

Cc1ccc(S(=O)(=O)N2[C@@H](c3ccc(C(C)(C)C)cc3)C(C(=O)O)=CC[C@H]2c2cccs2)cc1 was read as Rev-erbA mod 0.4, NR2E3 ag-1 51.4, PG9 binder 0.0, NR2E3 ag conf -4.5 and GAL4-VP16 luc -5.5.
Screening Cc1noc(C(=O)Nc2ccc3c(c2)OCO3)c1Cl returned Rev-erbA mod -5.2, NR2E3 ag-1 -74.0, PG9 binder -0.4 and NR2E3 ag-2 3.8.
`COc1ccc(C(=O)Nc2nc(C)c(C)s2)cc1OC` gave Rev-erbA mod -2.5, NR2E3 ag-1 -99.3, PG9 binder -1.0 and NR2E3 ag-2 1.7.
For Cc1ccc(C(=O)N2CCN(c3ncccn3)CC2)cc1 the results were Rev-erbA mod 1.3, NR2E3 ag-1 -7.2 and PG9 binder 1.5.
`COc1ccc2c(c1)CN1CN(Cc3ccc(F)cc3)S(=O)(=O)CC21` (stereo not given) gave Rev-erbA mod 3.3.
Screening Cc1ccc(NC(=O)Cn2c(=O)oc3cc(S(=O)(=O)N4CCC(C)CC4)ccc32)cc1C returned Rev-erbA mod -6.0, NR2E3 ag-1 48.3, PG9 binder 2.5, NR2E3 ag-2 -0.5, NR2E3 ag conf 50.3 and GAL4-VP16 luc 52.6.
`O=C(c1cncnc1)N1CCC(n2nnc3ncccc32)CC1` gave Rev-erbA mod 5.9.
`O=C(O)CC1(CC(=O)Nc2cc(C(F)(F)F)cc(C(F)(F)F)c2)CCCCC1` gave Rev-erbA mod -5.4, NR2E3 ag-1 57.9, PG9 binder 0.0, NR2E3 ag-2 -0.6, NR2E3 ag conf 88.2* and GAL4-VP16 luc 45.1.
For CCC1(C)Cc2ccccc2-c2nc(SCC(N)=O)[nH]c(=O)c21 (stereo not given) the results were Rev-erbA mod -0.2, NR2E3 ag-1 0.3, PG9 binder -1.1 and NR2E3 ag-2 -1.6.
Screening O=C(CNc1cccc(S(=O)(=O)N2CCCC2)c1)Nc1ccc(C(F)(F)F)cc1 returned Rev-erbA mod 6.5, NR2E3 ag-1 59.5, PG9 binder -0.7, NR2E3 ag-2 3.5, NR2E3 ag conf 63.9 and GAL4-VP16 luc 47.2.
COC(=O)C1CN(Cc2ccc(Cl)cc2)CCS(=O)(=O)N1Cc1cn(Cc2ccc(C)cc2)nn1 (stereo not given) was read as Rev-erbA mod -5.9.
`O=C(Nc1ccc(F)cc1F)c1cc2ncc(Br)cn2n1` gave Rev-erbA mod 0.1 and PG9 binder -0.1.
NC(=S)N/N=C\c1c(OCc2ccccc2Cl)ccc2ccccc12 was read as Rev-erbA mod -5.8, NR2E3 ag-1 93.9*, PG9 binder -0.6, NR2E3 ag-2 2.4, NR2E3 ag conf -16.2 and GAL4-VP16 luc -3.3.
Screening COC(=O)[C@]12C[C@H](CC(=O)N3CCOCC3)C(=O)N(Cc3ccc(Cl)cc3Cl)C1=C[C@H](C1CCCC1)O[C@@H]2C returned Rev-erbA mod 9.8.
For CCCOc1ccc(-c2cc(C(C)=O)c3n(c2=O)CCC3)cc1 the results were Rev-erbA mod -3.6.
For COc1ccc(OC)c(NC(=O)CSc2nc3scc(C)c3c(=O)[nH]2)c1 the results were Rev-erbA mod -3.7, NR2E3 ag-1 -20.4, PG9 binder 0.0 and NR2E3 ag-2 1.4.
For O=C(C1CCCO1)N1CCN(C2=Nc3ccccc3Sc3ccccc32)CC1 (stereo not given) the results were Rev-erbA mod -3.6.
For Cc1cccc(C)c1NC(=O)c1cc(S(N)(=O)=O)c(Cl)cc1O the results were Rev-erbA mod 5.9.
Screening O=S1(=O)c2cccc3cccc(c23)N1Cc1nnc(-c2ccccc2Br)o1 returned Rev-erbA mod 2.9, NR2E3 ag-1 68.8, PG9 binder -3.5, NR2E3 ag-2 -5.6, NR2E3 ag conf 86.9* and GAL4-VP16 luc 72.2*.
CCCCCCCCN1C(=O)[C@@H](CC(=O)NCCCOC)C[C@@]2(C(=O)OC)C1=C[C@H](COCc1ccccc1)O[C@@H]2C was read as Rev-erbA mod 0.0.
For N=C1SCC(=O)N1c1ncc(Cc2cccc(Cl)c2)s1 the results were Rev-erbA mod 1.6, NR2E3 ag-1 100.3*, PG9 binder -0.2, NR2E3 ag conf 97.5* and GAL4-VP16 luc 42.2.
COc1ccc(NC(=O)CSc2nc3sc(C)cc3c(=O)n2C)c(OC)c1 was read as Rev-erbA mod -9.4, NR2E3 ag-1 62.2, PG9 binder -1.2, NR2E3 ag-2 -3.2, NR2E3 ag conf 45.7 and GAL4-VP16 luc 37.4.
`c1ccc(-c2nnc(SCc3nc4ccccc4[nH]3)n2Cc2ccco2)cc1` gave Rev-erbA mod -6.3, NR2E3 ag-1 -0.4, PG9 binder 0.8 and NR2E3 ag-2 2.4.
Screening Cc1ccc(S(=O)(=O)N2[C@@H](c3ccc(C(C)(C)C)cc3)C(C(=O)O)=CC[C@H]2c2ccc(C(C)C)cc2)cc1 returned Rev-erbA mod -28.8, NR2E3 ag-1 -4.2 and PG9 binder 1.4.
For O=C(COC(=O)c1ccc(Sc2ncn[nH]2)c([N+](=O)[O-])c1)Nc1ccc(Cl)cc1 the results were Rev-erbA mod -3.8.
Screening COc1ccc(CNCC(O)COc2cccc3c2OC(C)(C)C3)cc1 (stereo not given) returned Rev-erbA mod -2.7, NR2E3 ag-1 50.6, PG9 binder -0.6, NR2E3 ag-2 2.9, NR2E3 ag conf 46.4 and GAL4-VP16 luc 60.7.
`CCOC(=O)c1ccc(S(=O)(=O)Nc2ccc3cn[nH]c3c2)cc1` gave Rev-erbA mod -2.6, NR2E3 ag-1 61.6, PG9 binder 0.3, NR2E3 ag-2 1.0, NR2E3 ag conf 47.9 and GAL4-VP16 luc 55.8.
`Cc1cc2c(NCCc3ccccc3)ncnc2s1` gave Rev-erbA mod 2.2, NR2E3 ag-1 56.1, PG9 binder -0.1, NR2E3 ag-2 -0.9, NR2E3 ag conf 90.0* and GAL4-VP16 luc 73.3*.
COc1ccccc1NS(=O)(=O)c1ccc(NN=C2CCCC2)c([N+](=O)[O-])c1 was read as Rev-erbA mod 2.6, NR2E3 ag-1 64.1, PG9 binder 1.4, NR2E3 ag-2 1.2, NR2E3 ag conf 65.1 and GAL4-VP16 luc 62.7.
For C#CCNC(=O)C[C@H]1C[C@@]2(C(=O)OC)C(=C[C@H](COCc3ccccc3)O[C@@H]2C)N(Cc2ccc(Cl)cc2Cl)C1=O the results were Rev-erbA mod 5.8.
COc1ccccc1CNc1nc(NCc2ccc(C)cc2C)c2sccc2n1 was read as NR2E3 ag-1 55.3, NR2E3 ag conf 65.2 and GAL4-VP16 luc 61.3.
Screening CCCCc1cc(=O)oc2cc(OCC(=O)N3CCc4ccccc43)ccc12 returned Rev-erbA mod 15.5, NR2E3 ag-1 -28.3, PG9 binder -1.2 and NR2E3 ag-2 0.9.
Screening Cc1noc(C)c1CSc1nc2ccccc2[nH]1 returned Rev-erbA mod -2.2, NR2E3 ag-1 -11.9, PG9 binder 0.7 and NR2E3 ag-2 3.5.
Cc1ccccc1CC(=O)Nc1nnc(-c2cccnc2)s1 was read as Rev-erbA mod -3.1.
